Structures are written as SMILES. A value given as a limit tells only on which side of the number the result lay.

Target in the first experiment: not listed separately
As to the kind of experiment: In vitro binding to GABA-A benzodiazepine receptor of rat cerebral cortical membranes.
Settings: not given
In a few lines: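 Rat cerebral cortex homogenised in Tris-HCl (50 mM, pH 7.4), washed three times by centrifugation at 20000g, 4 °C, and resuspended at 0.5–0.6 mg protein/mL. Incubated with 2 nM [3H]diazepam, 30 min, 4 °C. Stopped with ice-cold buffer, GF/B filtered, scintillation counted. Nonspecific binding with 3 μM unlabelled diazepam or clonazepam. […] Mean of two experiments.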
With `CN1C(=O)CN=C(c2ccccc2)c2cc(Cl)ccc21` [DIAZEPAM], binding was characterised by a dissociation constant (Kd) of 5.6 µM.

A further experiment addresses GABA-A receptor; anion channel. As to the kind of experiment: In vitro inhibition of [3H]diazepam binding to rat cerebral cortical membrane benzodiazepine receptors.
Settings: not given
In a few lines:
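Thrice-washed rat cerebral cortex membranes in 50 mM Tris-HCl pH 7.4 (0.5–0.6 mg/mL protein), incubated 30 min at 4 °C with 2 nM [3H]diazepam plus test compound. Stopped with ice-cold Tris, then GF/B filtration and scintillation counting. Nonspecific binding with 3 μM unlabeled diazepam or clonazepam.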
In turn, `Cc1ncc(CO)c(C2NCCc3ncn(C)c32)c1O` (configuration not stated) came in with an inhibition constant Ki of more than 50 µM. On the same count and under the same terms, with `COC(=O)C1Cc2[nH]cnc2C(c2c(CO)cnc(C)c2O)N1` (configuration not stated) the figure was more than 50 µM. The same measure, in the same setting: for `O=C(O)C1Cc2cc(O)c(O)cc2CN1` (configuration not stated) the value was more than 50 µM; for `NC(=O)c1cc2c3ccccc3nc-2c[nH]1`, 0.068 µM.

Compound `COC(=O)C1Cc2ccccc2CN1` (configuration not stated) yielded an inhibitory constant (Ki) of more than 50 µM.

In the case of `OCc1cc2c3ccccc3nc-2c[nH]1`, the Ki is 1.47 µM.

Take `CC(=O)OCc1cc2c3ccccc3nc-2c[nH]1`: the Ki came to 750 µM. Still for that read-out and setting: for `COC(=O)c1cc2cc(OC)c(OC)cc2cn1` the value was 10 µM; for `CC(=O)c1cc2c3ccccc3nc-2c[nH]1`, 0.058 µM; for `COC(=O)c1cc2c(cn1)[nH]c1ccccc12` [BETA-CCM], 0.001 µM.

Compound `COC(=O)c1cc2c3ccccc3n3c(=O)ccc(n1)c23` registered a Ki of 0.1 µM. Same read-out and setting: for `O=C(O)C1Cc2[nH]cnc2C(c2ccccc2)N1` (cis isomer) the value was more than 50 µM; for `O=C(O)C1Cc2[nH]cnc2CN1` (configuration not stated), more than 50 µM. The same measure, in the same setting: with `CCOC(=O)c1cc2c(cn1)[nH]c1ccccc12` the figure was 0.001 µM. Same read-out and setting: with `O=C1CCC2c3c(c4ccccc4n31)CCN2Cc1ccccc1` (configuration not stated) the figure was 11.2 µM; with `COC(=O)c1cc2[nH]cnc2c(-c2ccccc2)n1`, 10 µM; with `COC(=O)C1Cc2[nH]cnc2C(c2ccccc2)N1` (trans isomer), more than 50 µM. The compound `COC(=O)c1cc2[nH]cnc2cn1` had a Ki of more than 50 µM. The same measure, in the same setting: with `COC(=O)C1Cc2cc(OC)c(OC)cc2CN1` (configuration not stated) the figure was 32 µM; with `O=c1ccc2nccc3c4ccccc4n1c23` [CANTHIN-6-ONE], 10 µM.

For another experiment, the species on record is Rattus norvegicus. Put plainly: In vitro inhibition of [3H]diazepam binding to GABA-A benzodiazepine receptor of rat cerebral cortical membranes at 50 uM. The conditions noted are these: Membrane. The format is cell membranes.
Consider `COC(=O)C1Cc2c3n(c4ccccc24)C(=O)CCC3N1Cc1ccccc1` (configuration not stated), for which the Inhibition was 17%.

For orientation: Kd means the concentration at which binding is half-saturated. As usually defined, the Ki is a dissociation constant, usually derived from enzyme kinetics or from competition with a known ligand. A lower Ki goes with a stronger hold on the target. Broadly, the Inhibition is how much of the control response was suppressed.

The record behind these values is ChEMBL document CHEMBL1122642, “Biomimetic approach to potential benzodiazepine receptor agonists and antagonists” (J Med Chem, 1984).
